Data on 13 compounds can be found in ChEMBL document CHEMBL1129793, “Quantitative structure-activity relationships for the in vitro antimycobacterial activity of pyrazinoic acid esters” (J Med Chem, 1996).

Data set [1] is described as follows: T1/2 in equine serum. In kind it is ADME, organism-based, Equus caballus. Particulars: horse. Put shortly: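 Ester from a 1 mg/mL stock was mixed with 5% aqueous equine serum in 0.01 M KH2PO4, pH 7.2. Remaining ester was measured by isocratic reverse-phase HPLC (80% acetonitrile/20% 0.1 M sodium acetate, pH 5.0), with UV detection at 265 nm against a standard curve. Half-life is the time to 50% conversion to the acid.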

Data set [2] is described as follows: Partition coefficient (logP). In kind it is physicochemical. Particulars: octanol/water.
Data set [3] deals with Mycobacterium avium. As to the kind of experiment: In vitro activity against Mycobacterium avium (MAC-101). It counts as functional. Put shortly:
(§1)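 Broth macrodilution MIC. Cultures were grown in modified Middlebrook 7H10 broth (agar and malachite green omitted) with 10% OADC and 0.05% Tween 80, shaken at 37 °C for 3 days, then diluted in 7H10 broth to 1 Klett unit/mL. Test agents were dissolved in water or DMSO and filter-sterilised, then serially diluted 2-fold in 7H10 broth at pH 5.8. Tubes were shaken at 37 °C for 7–10 days, with a drug-free control. MIC was the lowest concentration with no visible turbidity, expressed in mmol/L.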

Data set [4] has as its system Mycobacterium tuberculosis. As to the kind of experiment: In vitro activity against Mycobacterium tuberculosis (ATCC 27294). It counts as functional. The essentials: as §1
In data set [5] the test system is Mycobacterium tuberculosis. The data set is described as follows: In vitro activity against Mycobacterium tuberculosis (ATCC 35801). In kind it is functional. The essentials:
as §1

The subject of the next data set is Mycobacterium kansasii. As to the kind of experiment: in vitro activity against Mycobacterium kansasii (SWK). In kind it is functional. The essentials: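 M. kansasii clinical isolate SWK was grown 3 days at 37 °C with shaking in modified Middlebrook 7H10 broth with 10% OADC and 0.05% Tween 80, then diluted. It was tested in serial 2-fold dilutions in 7H10 broth at pH 5.8, shaken at 37 °C for 7–10 days, with a drug-free control. MIC was the lowest concentration giving no visible turbidity, expressed in mmol/L.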

Data set [6] relates to Mycobacterium avium. The data set is described as follows: In vitro activity against Mycobacterium avium (ATCC 49601). In kind it is functional. Put shortly: as §1
For data set [7], the system named is Mycobacterium tuberculosis. As to the kind of experiment: In vitro activity against Mycobacterium tuberculosis (ATCC 35828). It counts as functional. Put shortly: as §1

SMILES strings stand for the structures.

For orientation: half-life means the time needed for the level to fall by half in the phase considered. A lower half-life goes with rapid decline. By logP is commonly meant a log measure of how a compound divides between an organic and an aqueous phase. A higher logP goes with higher lipophilicity. `CCCOC(=O)c1cnc(Cl)cn1` came in with a half-life in data set [1] of 18.7 min. The logP in data set [2] is 1.67. In addition, the “Log 1/MMIC” value worked out at 1.098 with Mycobacterium avium [3]; 3.524 in data set [4]; 3.825 in data set [5]; 2.904 in the data set with Mycobacterium kansasii; 1.098 in the data set on Mycobacterium avium [6].

Regarding `CCCCCCCCC(C)(CCCC)OC(=O)c1cnc(Cl)cn1` (configuration not stated), in data set [1], the half-life worked out at 1140 min. Further, in data set [2], the logP was determined as 7.05. For the same compound, the “Log 1/MMIC” value is 0.744 in the data set with Mycobacterium avium [3], 1.647 in data set [7], 1.346 in the data set with Mycobacterium kansasii and 0.744 with Mycobacterium avium [6].

On to `CCCCCCC(C)(CCCCC)OC(=O)c1cnc(Cl)cn1` (configuration not stated), for which the half-life in data set [1] amounted to 1410 min. The compound further had a log partition coefficient (logP) in data set [2] of 6.45. Also, the “Log 1/MMIC” value in the data set with Mycobacterium avium [3] was found to be 0.726; in data set [4] it was 2.232; in data set [7], 1.329; in the data set with Mycobacterium kansasii, 1.63; in the data set on Mycobacterium avium [6], 0.726.

In data set [1], `O=C(OCc1ccccc1)c1cnc(Cl)cn1` came in with a half-life of 5 min. The logP in data set [2] was 2.39. Besides, the “Log 1/MMIC” value in the data set on Mycobacterium avium [3] stood at 1.493; in data set [5], 2.697; with Mycobacterium kansasii, 2.396; in the data set with Mycobacterium avium [6], 1.794.

For the compound `CCCCCCCCOC(=O)c1cnc(Cl)cn1`, the half-life in data set [1] came out at 1.3 min. Moreover, in data set [2], the lipophilicity (logP) turned out to be 4.48. Also, the “Log 1/MMIC” value was 1.228 with Mycobacterium avium [3], 3.654 in data set [4], 3.955 in the data set on Mycobacterium kansasii and 1.228 in the data set on Mycobacterium avium [6].

`CCCCCC(C)(CCCCC)OC(=O)c1cnc(Cl)cn1` came in with a half-life in data set [1] of 360 min. In addition, in data set [2], the logP stood at 5.82. The “Log 1/MMIC” value with Mycobacterium avium [3] was determined as 0.708; in data set [7], 1.31; in the data set with Mycobacterium kansasii, 1.611; in the data set with Mycobacterium avium [6] it was 0.708.

`CCCCCCCC(C)(CCCC)OC(=O)c1cnc(Cl)cn1` (configuration not stated) had a half-life in data set [1] of 600 min. In data set [2], this compound yielded a logP of 6.44. In addition, the “Log 1/MMIC” value with Mycobacterium avium [3] was found to be 0.124; in data set [4], 1.63; in data set [5], 1.931; in the data set on Mycobacterium kansasii, 1.329; in the data set with Mycobacterium avium [6], 0.124.

In data set [1], `CCCCCC(C)(CCCC)OC(=O)c1cnc(Cl)cn1` (configuration not stated) came in with a half-life of 390 min. In addition, in data set [2], the lipophilicity (logP) was determined as 5.3. For the same compound, the “Log 1/MMIC” value in the data set on Mycobacterium avium [3] stood at 0.087; in data set [4] it was 1.893; in data set [5], 1.592; with Mycobacterium kansasii, 1.291; with Mycobacterium avium [6], 0.087.

In data set [1], `CCCCCCCCCCOC(=O)c1cnc(Cl)cn1` returned a half-life of 1.9 min. This compound returned a log partition coefficient (logP) in data set [2] of 5.48. The “Log 1/MMIC” value in the data set with Mycobacterium avium [3] was 0.97; in data set [5] it was 3.077; in the data set with Mycobacterium kansasii, 2.776; in the data set with Mycobacterium avium [6], 1.271.

`CCCCCCCOC(=O)c1cnc(Cl)cn1`: the half-life in data set [1] worked out at 3.2 min. In data set [2], this compound registered a logP of 3.87. The “Log 1/MMIC” value in the data set on Mycobacterium avium [3] was determined as 1.506; in data set [4] it was 3.631; in the data set with Mycobacterium kansasii, 3.932; with Mycobacterium avium [6] it was 1.205.

`CCCCCCC(C)OC(=O)c1cnc(Cl)cn1` (configuration not stated): the half-life in data set [1] was determined as 28.2 min. In addition, in data set [2], the logP was 3.63. The figures for the “Log 1/MMIC” value in the data set on Mycobacterium avium [3], in the data set with Mycobacterium kansasii and in the data set with Mycobacterium avium [6] were 0.927, 3.035 and 0.927, respectively.

Regarding `CCCCCCC(CCCCCC)OC(=O)c1cnc(Cl)cn1`, in data set [1], the half-life is 60 min. For the same compound, the logP in data set [2] worked out at 7.04. The “Log 1/MMIC” value with Mycobacterium avium [3] was found to be 1.329; in data set [4] it was 3.135; with Mycobacterium kansasii, 2.834; in the data set on Mycobacterium avium [6], 0.726.

In the case of `CCCCCCCCCOC(=O)c1cnc(C)cn1`, the half-life in data set [1] is 1 min. In data set [2], the logP was 4.46. For the same compound, the “Log 1/MMIC” value is given as 0.616 with Mycobacterium avium [3]; 2.422 in data set [4]; 2.422 in data set [5]; 2.121 in the data set with Mycobacterium kansasii; 0.917 in the data set with Mycobacterium avium [6].
